Measurements published in ChEMBL document CHEMBL3745678, “Novel β-Carboline/Hydroxamic Acid Hybrids Targeting Both Histone Deacetylase and DNA Display High Anticancer Activity via Regulation of the p53 Signaling Pathway” (J Med Chem, 2015).
Activity calls are given as the source filed them. The calls are words filed in the database; no cut-off is given here.

How the values were obtained:
[1] = tested on: LoVo; test: Antiproliferative activity against human LoVo cells at 25 uM after 48 hrs by MTT assay; assay type: functional, cell-based
Summary of the method: (§1)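 Single-point screen at 25 µM in HCT116, SW620 and LOVO cells. Cells seeded at 10^4 cells/ml in DMEM + 10% FBS and left to adhere overnight at 37 °C, 5% CO2. MTT read 48 h after dosing with 0.1% DMSO as the negative control. Inhibition % = (1 − OD treated/OD control) × 100; mean ± SD of three measurements.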

[2] = tested on: HCT-116; test: Antiproliferative activity against human HCT116 cells at 25 uM after 48 hrs by MTT assay; assay type: functional, cell-based; summary of the method: as §1
[3] = target: Histone deacetylase; test: Inhibition of HDAC in human HeLa cell nuclear extract using Boc-Lys (Ac)-AMC as substrate after 60 mins by fluorometric analysis; assay type: cell-based
[4] = tested on: SW-620; test: Antiproliferative activity against human SW620 cells at 25 uM after 48 hrs by MTT assay; assay type: functional, cell-based; summary of the method: as §1
[5] = Antiproliferative activity against human HCT116 cells assessed as cell viability after 48 hrs by MTT assay; assay type: functional, cell-based, HCT-116; settings: Homo sapiens, HCT-116, 48 h
[6] = Antiproliferative activity against human SW620 cells assessed as cell viability after 48 hrs by MTT assay; assay type: functional, cell-based; settings: SW-620, 48 h
[7] = tested on: SW480; test: Antiproliferative activity against human SW480 cells assessed as cell viability after 48 hrs by MTT assay; assay type: functional, cell-based; settings: SW480, 48 h
[8] = tested on: LoVo; test: Antiproliferative activity against human LoVo cells assessed as cell viability after 48 hrs by MTT assay; assay type: functional, cell-based
[9] = target: Histone deacetylase 1 (Homo sapiens, UniProt Q13547); test: Inhibition of recombinant human HDAC1 using Boc-Lys (Ac)-AMC as substrate after 60 mins by fluorometric analysis
Histone deacetylase 1, sequence (Q13547 whole entry): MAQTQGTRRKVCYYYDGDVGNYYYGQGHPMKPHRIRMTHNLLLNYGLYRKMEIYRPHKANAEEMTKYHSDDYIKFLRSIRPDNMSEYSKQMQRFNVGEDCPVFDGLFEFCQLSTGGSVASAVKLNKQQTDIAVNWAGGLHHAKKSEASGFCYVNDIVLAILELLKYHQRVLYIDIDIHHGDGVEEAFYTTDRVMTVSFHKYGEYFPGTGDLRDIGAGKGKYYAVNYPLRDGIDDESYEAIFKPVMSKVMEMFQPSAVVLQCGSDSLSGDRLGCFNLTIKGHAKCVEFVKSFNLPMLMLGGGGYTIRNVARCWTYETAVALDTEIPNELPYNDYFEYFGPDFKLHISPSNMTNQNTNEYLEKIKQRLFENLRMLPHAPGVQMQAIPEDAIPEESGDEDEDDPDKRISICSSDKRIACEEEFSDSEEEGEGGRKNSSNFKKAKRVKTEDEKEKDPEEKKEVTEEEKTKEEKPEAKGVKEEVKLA

[10] = target: T1, Histone deacetylase 8 (Homo sapiens, UniProt Q9BY41); test: Inhibition of recombinant human HDAC8 using Boc-Lys (Ac)-AMC as substrate after 60 mins by fluorometric analysis
T1 sequence (Q9BY41 whole entry): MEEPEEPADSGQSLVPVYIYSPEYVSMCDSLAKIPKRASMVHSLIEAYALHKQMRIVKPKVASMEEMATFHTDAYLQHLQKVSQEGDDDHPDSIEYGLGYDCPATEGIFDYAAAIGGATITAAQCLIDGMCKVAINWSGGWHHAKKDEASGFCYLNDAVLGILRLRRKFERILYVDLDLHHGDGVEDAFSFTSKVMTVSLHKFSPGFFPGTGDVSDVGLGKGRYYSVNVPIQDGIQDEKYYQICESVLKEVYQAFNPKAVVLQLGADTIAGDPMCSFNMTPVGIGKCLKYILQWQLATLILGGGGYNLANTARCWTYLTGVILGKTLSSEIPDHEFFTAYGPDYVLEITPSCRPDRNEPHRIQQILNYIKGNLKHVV

[11] = tested on: HCT-116; test: Potency index, ratio of SAHA IC50 to compound IC50 for human HCT116 cells; assay type: functional
Summary of the method: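 HCT116 cells seeded at 10^4 cells/ml and adhered overnight, then treated 48 h over a concentration series with 0.1% DMSO as control. MTT readout; IC50 derived from inhibition % = (1 − OD treated/OD control) × 100, three independent measurements. Index = SAHA IC50 ÷ compound IC50.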

[12] = target: T2, Protein deacetylase HDAC6 (Homo sapiens, UniProt Q9UBN7); test: Inhibition of recombinant human HDAC6 using Boc-Lys (Ac)-AMC as substrate after 60 mins by fluorometric analysis
T2 sequence (Q9UBN7 whole entry): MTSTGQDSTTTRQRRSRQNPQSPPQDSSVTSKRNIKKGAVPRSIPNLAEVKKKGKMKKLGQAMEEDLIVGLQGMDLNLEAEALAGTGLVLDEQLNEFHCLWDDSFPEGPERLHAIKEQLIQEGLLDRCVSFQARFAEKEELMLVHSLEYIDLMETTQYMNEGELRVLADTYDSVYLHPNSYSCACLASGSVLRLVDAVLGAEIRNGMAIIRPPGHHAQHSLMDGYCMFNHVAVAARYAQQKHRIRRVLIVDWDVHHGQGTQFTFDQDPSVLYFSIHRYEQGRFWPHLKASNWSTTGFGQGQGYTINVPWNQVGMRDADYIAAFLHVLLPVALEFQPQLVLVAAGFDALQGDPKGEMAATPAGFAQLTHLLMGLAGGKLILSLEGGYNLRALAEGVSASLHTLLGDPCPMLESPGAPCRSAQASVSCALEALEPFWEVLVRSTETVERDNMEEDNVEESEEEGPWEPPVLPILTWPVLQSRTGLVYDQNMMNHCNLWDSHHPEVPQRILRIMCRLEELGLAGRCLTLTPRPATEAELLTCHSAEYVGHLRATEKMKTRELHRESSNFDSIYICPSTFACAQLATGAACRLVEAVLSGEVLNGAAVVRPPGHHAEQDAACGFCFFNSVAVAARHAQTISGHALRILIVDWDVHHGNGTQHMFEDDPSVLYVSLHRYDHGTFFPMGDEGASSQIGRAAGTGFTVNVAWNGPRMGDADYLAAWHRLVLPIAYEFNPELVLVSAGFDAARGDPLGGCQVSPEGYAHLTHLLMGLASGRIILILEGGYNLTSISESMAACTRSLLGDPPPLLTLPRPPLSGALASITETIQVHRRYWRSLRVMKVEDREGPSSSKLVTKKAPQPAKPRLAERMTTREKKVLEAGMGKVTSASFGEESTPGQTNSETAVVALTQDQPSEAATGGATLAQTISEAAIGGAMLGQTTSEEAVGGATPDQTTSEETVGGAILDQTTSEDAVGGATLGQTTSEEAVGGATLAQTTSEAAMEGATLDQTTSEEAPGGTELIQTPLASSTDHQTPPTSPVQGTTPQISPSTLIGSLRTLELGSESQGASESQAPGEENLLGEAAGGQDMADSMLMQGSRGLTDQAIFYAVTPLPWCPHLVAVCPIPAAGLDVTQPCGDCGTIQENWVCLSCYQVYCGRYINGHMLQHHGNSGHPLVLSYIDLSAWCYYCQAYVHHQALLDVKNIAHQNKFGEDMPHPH

## Cc1nc(C(=O)NCC(=O)NO)cc2c1[nH]c1ccccc12
[1]
  Activity: inactive
[2]
  Activity: inactive
[3]
  IC50: 5.37 µM
[4]
  Activity: inactive

## COc1ccc(-c2nc(C(=O)NCCC(=O)NO)cc3c2[nH]c2ccccc23)cc1
[5]
  IC50: 8.64 µM
[6]
  IC50: 6.73 µM
[7]
  IC50: 11.2 µM
[1]
  Activity: Active
[2]
  Activity: Active
[3]
  IC50: 1.31 µM
[8]
  IC50: 9.01 µM
[4]
  Activity: Active

## COc1ccc(-c2nc(C(=O)NCCCC(=O)NO)cc3c2[nH]c2ccccc23)cc1
[5]
  IC50: 2.72 µM
[6]
  IC50: 4.46 µM
[7]
  IC50: 4.65 µM
[1]
  Activity: Active
[2]
  Activity: Active
[9]
  IC50: 0.13 µM
[10]
  IC50: 0.39 µM
[3]
  IC50: 0.67 µM
[11]
  Ratio IC50: 2
[12]
  IC50: 0.061 µM
[8]
  IC50: 3.77 µM
[4]
  Activity: Active

## COc1ccc(-c2nc(NC(=O)NCCC(=O)NO)cc3c4ccccc4n(C)c23)cc1
[5]
  IC50: 4.27 µM
[6]
  IC50: 5.02 µM
[7]
  IC50: 4.4 µM
[3]
  IC50: 1.33 µM
[8]
  IC50: 5.66 µM

## COc1ccc(-c2nc(NC(=O)NCCCCCC(=O)NO)cc3c2[nH]c2ccccc23)cc1
[5]
  IC50: 4.84 µM
[6]
  IC50: 6.25 µM
[7]
  IC50: 5.09 µM
[3]
  IC50: 0.82 µM
[8]
  IC50: 7.34 µM

## O=C(CCCCNC(=O)c1cc2c(cn1)[nH]c1ccccc12)NO
[1]
  Activity: inactive
[2]
  Activity: inactive
[3]
  IC50: 1.43 µM
[4]
  Activity: inactive

## O=C(CNC(=O)c1cc2c(cn1)[nH]c1ccccc12)NO
[1]
  Activity: inactive
[2]
  Activity: inactive
[3]
  IC50: 6.17 µM
[4]
  Activity: inactive

## COc1ccc(-c2nc(NC(=O)NCCCCC(=O)NO)cc3c2[nH]c2ccccc23)cc1
[5]
  IC50: 0.99 µM
[6]
  IC50: 2.02 µM
[7]
  IC50: 1.73 µM
[9]
  IC50: 0.079 µM
[10]
  IC50: 0.2 µM
[3]
  IC50: 0.35 µM
[12]
  IC50: 0.093 µM
[8]
  IC50: 2.17 µM

## COc1ccc(-c2nc(C(=O)NCC(=O)NO)cc3c2[nH]c2ccccc23)cc1
[5]
  IC50: > 12.5 µM
[6]
  IC50: 6.92 µM
[7]
  IC50: 10.5 µM
[1]
  Activity: Active
[2]
  Activity: Active
[3]
  IC50: 3.02 µM
[8]
  IC50: > 12.5 µM
[4]
  Activity: Active

## Cc1nc(C(=O)NCCCCCC(=O)NO)cc2c1[nH]c1ccccc12
[1]
  Activity: inactive
[2]
  Activity: inactive
[3]
  IC50: 1.43 µM
[4]
  Activity: inactive

## COc1ccc(-c2nc(C(=O)NCCCCCC(=O)NO)cc3c2[nH]c2ccccc23)cc1
[5]
  IC50: 7.16 µM
[6]
  IC50: 8.06 µM
[7]
  IC50: 9.83 µM
[1]
  Activity: Active
[2]
  Activity: Active
[3]
  IC50: 1.17 µM
[8]
  IC50: 7.9 µM
[4]
  Activity: Active

## COc1ccc(-c2nc(NC(=O)NCCC(=O)NO)cc3c2[nH]c2ccccc23)cc1
[5]
  IC50: 3.08 µM
[6]
  IC50: 2.69 µM
[7]
  IC50: 3.11 µM
[9]
  IC50: 0.11 µM
[10]
  IC50: 0.43 µM
[3]
  IC50: 0.43 µM
[12]
  IC50: 0.36 µM
[8]
  IC50: 3.61 µM

## Cc1nc(C(=O)NCCCCC(=O)NO)cc2c1[nH]c1ccccc12
[1]
  Activity: inactive
[2]
  Activity: inactive
[3]
  IC50: 1.26 µM
[4]
  Activity: inactive

## O=C(CCNC(=O)c1cc2c(cn1)[nH]c1ccccc12)NO
[1]
  Activity: inactive
[2]
  Activity: inactive
[3]
  IC50: 3.23 µM
[4]
  Activity: inactive

## O=C(CCCCCNC(=O)c1cc2c(cn1)[nH]c1ccccc12)NO
[1]
  Activity: inactive
[2]
  Activity: inactive
[3]
  IC50: 1.81 µM
[4]
  Activity: inactive

## Cc1nc(C(=O)NCCCC(=O)NO)cc2c1[nH]c1ccccc12
[1]
  Activity: inactive
[2]
  Activity: inactive
[3]
  IC50: 1.21 µM
[4]
  Activity: inactive

## Cc1nc(C(=O)NCCC(=O)NO)cc2c1[nH]c1ccccc12
[1]
  Activity: inactive
[2]
  Activity: inactive
[3]
  IC50: 2.45 µM
[4]
  Activity: inactive

## COc1ccc(-c2nc(NC(=O)NCCCCC(=O)NO)cc3c4ccccc4n(C)c23)cc1
[5]
  IC50: 3.87 µM
[6]
  IC50: 5.09 µM
[7]
  IC50: 5.8 µM
[3]
  IC50: 0.86 µM
[8]
  IC50: 6.24 µM

## COc1ccc(-c2nc(NC(=O)NCC(=O)NO)cc3c4ccccc4n(C)c23)cc1
[5]
  IC50: 9.3 µM
[6]
  IC50: 8.36 µM
[7]
  IC50: 9.81 µM
[3]
  IC50: 3.16 µM
[8]
  IC50: > 12.5 µM

## COc1ccc(-c2nc(NC(=O)NCC(=O)NO)cc3c2[nH]c2ccccc23)cc1
[5]
  IC50: 8.52 µM
[6]
  IC50: 7.12 µM
[7]
  IC50: 10.1 µM
[3]
  IC50: 2.24 µM
[8]
  IC50: 9.36 µM

## COc1ccc(-c2nc(C(=O)NCCCCC(=O)NO)cc3c2[nH]c2ccccc23)cc1
[5]
  IC50: 3.35 µM
[6]
  IC50: 2.53 µM
[7]
  IC50: 4.43 µM
[1]
  Activity: Active
[2]
  Activity: Active
[3]
  IC50: 0.81 µM
[8]
  IC50: 5.28 µM
[4]
  Activity: Active

## COc1ccc(-c2nc(NC(=O)NCCCCCC(=O)NO)cc3c4ccccc4n(C)c23)cc1
[5]
  IC50: 8.76 µM
[6]
  IC50: 9.53 µM
[7]
  IC50: > 12.5 µM
[3]
  IC50: 1.05 µM
[8]
  IC50: > 12.5 µM

## O=C(CCCNC(=O)c1cc2c(cn1)[nH]c1ccccc12)NO
[1]
  Activity: inactive
[2]
  Activity: inactive
[3]
  IC50: 1.56 µM
[4]
  Activity: inactive
